System: MS2 coat protein
Test: apparent Kd, MS2 coat protein; higher = weaker binding; RNA-MaP array; FMN 200 µM where present
Summary of the method: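 The apparent Kd is reported as the median of filtered per-cluster binding-curve fits. To get these curves, designs transcribed by stalled E. coli RNA polymerase on Illumina sequencing-chip clusters were titrated with SNAP-549-labelled MS2 coat protein from 0.7 or 1.5 nM, doubling to 3 µM. Titrations were run without and then with constant ligand in 100 mM Tris-HCl pH 7.5, 80 mM KCl, 4 mM MgCl2, BSA, DTT, yeast tRNA and Tween-20, and green signal was normalised to red-channel RNA signal and control-cluster median Fmax.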

[1] = designed as: OFF switch for flavin mononucleotide, no ligand
[2] = ligand present: flavin mononucleotide, designed as: OFF switch for flavin mononucleotide
[3] = designed as: ON switch for flavin mononucleotide, no ligand
[4] = ligand present: flavin mononucleotide, designed as: ON switch for flavin mononucleotide

| Sequence | apparent Kd [1] | apparent Kd [2] | apparent Kd [3] | apparent Kd [4] |
| --- | --- | --- | --- | --- |
| UCUUUACUGGUCAGGAUAUACAUUCGCUACUCCUUGUAGAAGGGACAUGAGGAUCACCCAUGUACUUUACAUUC | 0.0185 µM | 0.0195 µM |  |  |
| UGAAAUCAUGUAGGAUAUGCAUGGCGAAGCUACGCAGAAGGACAUGAGGAUCACCCAUGUUAUAGCUACCCAGUUUGGUGGCAA | 0.0498 µM | 0.151 µM |  |  |
| UGAAAUCAUGUAGGAUAUGCAUGGCGAAGCUACGCAGAAGGACAUGAGGAUCACCCAUGUUCUAGCUACCGAGUACGGUGGCAA | 0.0231 µM | 0.121 µM |  |  |
| UGAACUAUGUAGAAGGCCCACAUUAAUAUGUAGGGAGGAUAUACAUGAGGAUCACCCAUGUAAAGAGCAAGAGGAUUUAACAGA | 0.0103 µM | 0.0217 µM |  |  |
| UGAACUAUGUAGAAGGCCCGCAUGAAAAUGACGGGAGGAUAUACAUGAGGAUCACCCAUGUGAAGAGCAAGAGGGUUUAACAGA | 0.282 µM | 0.163 µM |  |  |
| UGAAUAAUGUUAGGAUAUACAUGAGGAAUCCUCGUAGAAGGAACAUGACAUGAGGAUCACCCAUGUAGCGCUCAGAAGAGCGCA |  |  | 0.14 µM | 0.135 µM |
| UGAAUGUGAGGAUAUGGUGAGUAGUGCCUGAGCGCUGCUCACCAGAAGGCACAUGAGGAUCACCCAUGUACUUG | 0.0669 µM | 0.215 µM |  |  |
| UGACUGAUAUAGAAGGGUAUGUGGGAAUUACAUGAGGAUCACCCAUGUUUUAUAGGAUAUGUAUAUAGAAUUUAAUCAAGUUUA | 0.0405 µM | 0.0371 µM |  |  |
| UGACUGCGUAGAAUUAGCAGCUGACAGGAUAUGACAUGAGGAUCACCCAUGUGAAAUAAGAAGAGUCAGAAGGGUCACGACACA | 0.00951 µM | 0.00879 µM |  |  |
| UGAGACCUCACAGGAUAUGCUGGACUUUGUCCAGCAGAAGGGUGAAAACAUGAGGAUCACCCAUGUAUGGUCUCCAAAUUUAAU |  |  | 0.164 µM | 0.0127 µM |
| UGAGGACAUGAGGAUCACCCAUGUAAGGAUAUGCGGAGAGUUUGGAGAGGUUGAGGAGGCAGAAGGUACAGGAU | 0.0895 µM | 0.0585 µM |  |  |
| UGAUAACAUGAGGAUCACCCAUGUCAGGAUAUAAAUUGAGCUCCUUGGACGCCACCGUUUAGAAGGGACGCAUG | 0.0237 µM | 0.0227 µM |  |  |
| UGAUAACAUGUAGGAUAUCCAGCAUUGACCAUCGGAGAAGGACAUGAGGAUCACCCAUGUACCGAUACAAUGGAAUAAGGGAAU | 0.0155 µM | 0.0179 µM |  |  |
| UGAUAACAUGUAGGAUAUGCAGCAUUGACCAUUGCAGAAGGACAUGAGGAUCACCCAUGUACCGAUACAAUGGGAUCACGCAAU | 0.0153 µM | 0.0185 µM |  |  |
| UGAUAGGACAGAGGAUAUACAGAUAGGAUCUACUAUCAAACAAUCCUCACAUGAGGAUCACCCAUGUAGAAGGCUGUCCUAUCU | 0.106 µM | 0.888 µM |  |  |
| UGAUAGGACAGAGGAUAUACGUGCUGGAGAUACUAGCAAAGUAUCUUGACAUGAGGAUCACCCAUGUAGAAGGCUGUCCUAUCU | 0.0169 µM | 0.0892 µM |  |  |
| UGAUCAAAUGUCAGGAUAUGCUGUUGGAAACAACAGCAGAAGGGACAUGAGGAUCACCCAUGUCUUGUCGAUUU | 0.0214 µM | 0.112 µM |  |  |
| UGCACAUGAGGAUCACCCAUGUAUUGUUCGGUUAAUAGAAGUGAGGAUAUGCAUAAAAUAAGGUAGCAGAAGGCACAGGAUUCA |  |  | 0.0239 µM | 0.0255 µM |
| UGCAUGCUAGGAUAUACGAAACAUUAGGGUUCUUCGUAUGAACAUGAGGAUCACCCAUGUAGAAGGAGCGUGCU | 0.0355 µM | 0.191 µM |  |  |
| UGCAUGCUAGGAUAUACGAAACAUUAGGGUUCUUUGUGUGAACAUGAGGAUCACCCAUGUAGAAGGAGCGUGCU | 0.151 µM | 0.0385 µM |  |  |
| UGCAUGUAAGGAUAUGCAUCCGCCGACGUCCCGGCGGCACAGCAGAAGGUACAUGAGGAUCACCCAUGUGUCCC | 0.0288 µM | 0.155 µM |  |  |
| UGCUGGUGACAGCAUCCAUCAAAACAUGAGGAUCACCCAUGUAGAAGGCUGUACGGUUACCGUACAGAGGAUAUACAAUGAUGG | 0.00727 µM | 0.00869 µM |  |  |
| UGGAAAUGCGAGAAGGACAUGAGGAUCACCCAUGUAGGAUAUCGACCUAGGUGCAGAUCGUUAUAGGAUCUCUUCGCUUGUAGG |  |  | 0.0165 µM | 0.00708 µM |
| UGGAUCAAUACAGGAUAUGGUGACGCACAUGAGGAUCACCCAUGUCCGCAGCGUGCUCAGCACGCCCAGAAGGGUAUUGACUCG |  |  | 0.731 µM | 0.0888 µM |
| UGGAUCAUCGGAGGAUAUCAUGUAGAUACAUGAGGAUCACCCAUGUCGAUGGAGACAUCGGAGAUUGAGAAGGCCGAUGAUCCU |  |  | 0.543 µM | 0.0309 µM |
| UGGAUGGUAUGAGGAUAUGCGCGUGAAACGCGCGCAGAAGGCAUGUCAAUAGACAUGAGGAUCACCCAUGUACUAUCCAUCCAA |  |  | 0.114 µM | 0.00965 µM |
| UGGAUGUAAGAGAAGGAGGACUUCAUGAGGAUCACCCAUGUGUUAGUACUUAGGAUAUUUGACAACAUGAGGAUCACCCAUGUC |  |  | 0.0756 µM | 0.0678 µM |

| Sequence | apparent Kd [1] | apparent Kd [2] | apparent Kd [3] | apparent Kd [4] |
| --- | --- | --- | --- | --- |
| UGGAUGUAGGAGAAGGAGGACUUCAUGAGGAUCACCCAUGUGUUAGUACUUAGGAUAUUUGACAACAUGAGGAUCACCCAUGUG |  |  | 0.105 µM | 0.0964 µM |
| UGGGAACGAGGAUAUCGAUGGUGGAACAUGAGGAUCACCCAUGUAUGAGAUAGUGUAGGGCGAGAAGGCGUUAAGU | 0.0948 µM | 0.0665 µM |  |  |
| UGGGCCCGAACAGGAUAUGUAACCAGUCCCUCACAUGAGGAUCACCCAUGUCCAAGGGCUCGAAGGCAGAAGGGUUAAGGCUGU |  |  | 0.74 µM | 0.138 µM |
| UGGGUGGUAUGAGGAUAUGCGCGCGAAACGCGCGCAGAAGGCAUGUCAAUAGACAUGAGGAUCACCCAUGUAUUAUCCAUCCAA |  |  | 0.412 µM | 0.0283 µM |
| UGGGUGGUCCGAGGAUAUGUCACAUGAGGAUCACCCAUGUAAAACCAAGAGACAGAAGGCGGACAUAGACGCCCAAUUGCGCUC |  |  | 0.0307 µM | 0.00503 µM |
| UGGUAACAUGAGGAUCACCCAUGUCAGGAUAUCAGGAAGAGGAGAGGAGAGGAGAAGAUGAGAAGGGACUAUAU | 0.0272 µM | 0.0219 µM |  |  |
| UGGUACAUCGGAGGAUAUCAUGUAAAUACAUGAGGAUCACCCAUGUCGAUGGAGACAUCGGAGAUUGAGAAGGCCGAUGUACCG |  |  | 0.166 µM | 0.00866 µM |
| UGGUACAUCGGAGGAUAUCGUGUGUAAACAUGAGGAUCACCCAUGUCAUACGAGAGUAUGUAGAUCGAGAAGGCCGAUGUACCU |  |  | 0.0167 µM | 0.0162 µM |
| UGGUACAUCGGAGGAUAUCGUGUGUAAACAUGAGGAUCACCCAUGUCGUACGAGAGUACGUAGAUCGAGAAGGCCGAUGUACCU |  |  | 0.0172 µM | 0.0147 µM |
| UGGUACAUGGGAGGAUAUCCUCAAGACAUGAGGAUCACCCAUGUAAAUUAUAAGCCGAAAGGCAUGGAGAAGGCCCAUGUACCU |  |  | 0.0963 µM | 0.0202 µM |
| UGGUACAUGGGAGGAUAUCCUCACAUGAGGAUCACCCAUGUAAAGAAUUAUAAGCCGAAAGGCAUGGAGAAGGCCCAUGUACCU |  |  | 0.0876 µM | 0.0162 µM |
| UGGUACUAGGCAGGAUAUGGGAAGAUACAUGAGGAUCACCCAUGUUUAAGAAUGCCGAGAGGCAACUAGAAGGCCCUAGUACCU |  |  | 0.719 µM | 0.62 µM |
| UGGUACUAGGGAGGAUAUGCGAAGAUACAUGAGGAUCACCCAUGUUUAAGAAUGCCGAGAGGCAACUAGAAGGCCCUAGUACCU |  |  | 0.0085 µM | 0.00538 µM |
| UGGUACUAGGGAGGAUAUGGGAAGAUACAUGAGGAUCACCCAUGUUUAAGAAUGCCGAGAGGCAACUAGAAGGCCCUAGUACGU |  |  | 0.434 µM | 0.0196 µM |
| UGGUACUAGGGAGGAUAUGGGAAGAUACAUGAGGAUCACCCAUGUUUAAGAAUGCCGAGAGGCAACUAGAAGGCCCUUGUACCU |  |  | 0.444 µM | 0.0193 µM |
| UGGUACUAGGGAGGAUAUGGGAAGAUACAUGAGGAUCACCCAUGUUUAAGAAUGCUGAGAGGCAACUAGAAGGCCCUAGUACCU |  |  | 0.439 µM | 0.0209 µM |
| UGGUACUAGGGAGGAUAUGGGAAGAUACAUGAGGAUCACCCAUGUUUAAGCAUGCCGAGAGGCAACUAGAAGGCCCUAGUACCU |  |  | 0.357 µM | 0.018 µM |
| UGGUACUUGGGAGGAUAUGGGAAGAUACAUGAGGAUCACCCAUGUUUAAGAAUGCCGAGAGGCAACUAGAAGGCCCUAGUACCU |  |  | 0.493 µM | 0.02 µM |
| UGGUAUUAGGGAGGAUAUGGGAAGAUACAUGAGGAUCACCCAUGUUUAAGAAUGCCGAGAGGCAACUAGAAGGCCCUAGUACCU |  |  | 0.5 µM | 0.0203 µM |
| UGGUGUGAGCUAUCACAUGACUGGGAGGAUAUGACAUGAGGAUCACCCAUGUGGGAUCUAAAUUGUCAGAAGGCUCGAUCUGGG | 0.75 µM | 0.208 µM |  |  |
| UGGUUGUGUGUUAGGAUAUGGUCUGGUGUUUCGGGCUAGAAGGGACAUGAGGAUCACCCAUGUGGCUGGCGGGU | 0.127 µM | 0.126 µM |  |  |
| UGUAUACAGUCAGGAUAUCAUAGGUUGGUGCUUCUCCAGUGGUACAUGAGGAUCACCCAUGUUUAUGAGAAGGGACUAUUACCU | 0.00782 µM | 0.0151 µM |  |  |
| UGUAUGGACAGAGGAUAUACGGAUAGGAUCUACUAUCUUCCUUAAAUAACAUGAGGAUCACCCAUGUAGAAGGCUGUCCAUACU | 0.019 µM | 0.0747 µM |  |  |
| UGUCAAGCAGGAUAUGCACGUAAUAACAUGAGGAUCACCCAUGUGACCGAUUUAUAUUUUGCAGAAGGGCUUGUUU | 0.0797 µM | 0.0782 µM |  |  |
| UGUCCAUAGCAGAAGGACAUGAAUAAAUAUGAAAACAUGAGGAUCACCCAUGUAGGAUAUGCUAUGGACUAAGAGCGAAAGCUC | 0.00768 µM | 0.0493 µM |  |  |
| UGUCCGGUCAUAGGAUAUGACAUGAGGAUCACCCAUGUCUGCUUGGCUUGACCGUUGAUCCAUUGUCAGAAGGGUGCCGUUACA | 0.0433 µM | 0.0631 µM |  |  |
| UGUCGGAGCAGAGGAUAUACAUGAGGAUCACCCAUGUAAAUGAAAGAUAGCUCGAAACGAGCAAAGUAGAAGGCUGCUCCGACA | 0.0149 µM | 0.0247 µM |  |  |

Reference: the EternaBench riboswitch data
